Reference: PubChem BioAssay AID488769 (The Scripps Research Institute Molecular Screening Center, 2010)

Biological target: Nuclear receptor subfamily 5 group A member 2 (Homo sapiens) (UniProt O00482)
Experiment: lowering haptoglobin, SAA1, SAA4 transcripts – cell-based, quantitative PCR, fluorescence (AID 488769)
Settings: Huh7 cytokine-induced target gene mRNA, TaqMan qPCR, 18 h, at 10 µM, hits give high values;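 active = compounds cutting cytokine-driven expression of at least one of three liver inflammation genes by over 25%; inactive = the rest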
Outline: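 Material: Huh7 cells with endogenous LRH-1 expression; also added: IL-1β and IL-6, 3 nM; compound dosing: single test concentration of 10 µM, DMSO as vehicle; timing: 18 h compound exposure, then 3 h cytokine stimulation; detection: TaqMan qPCR of haptoglobin, SAA1 and SAA4 mRNA; read-out basis: mean % inhibition of target mRNA; repeats: triplicate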

Measured: inhibition

Chain of Nuclear receptor subfamily 5 group A member 2 (Homo sapiens) (O00482 whole entry, looked up): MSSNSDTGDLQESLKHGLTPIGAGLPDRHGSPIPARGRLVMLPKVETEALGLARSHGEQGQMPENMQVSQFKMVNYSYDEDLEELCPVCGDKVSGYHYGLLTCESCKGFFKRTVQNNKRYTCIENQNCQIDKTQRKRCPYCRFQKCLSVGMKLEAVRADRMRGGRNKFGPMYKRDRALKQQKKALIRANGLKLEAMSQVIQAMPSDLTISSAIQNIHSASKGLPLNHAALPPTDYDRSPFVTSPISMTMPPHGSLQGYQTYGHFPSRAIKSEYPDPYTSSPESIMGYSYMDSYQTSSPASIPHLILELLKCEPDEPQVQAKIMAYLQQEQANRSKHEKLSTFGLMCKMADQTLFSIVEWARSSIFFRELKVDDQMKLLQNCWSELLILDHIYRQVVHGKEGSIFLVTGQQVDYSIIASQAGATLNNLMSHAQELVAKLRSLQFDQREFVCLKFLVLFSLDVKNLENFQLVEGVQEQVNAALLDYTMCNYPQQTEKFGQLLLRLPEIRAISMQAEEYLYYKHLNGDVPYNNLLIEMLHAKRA

O=c1cc(N2CCN(c3cccc(C(F)(F)F)c3)CC2)[nH]c(=O)n1C1CCCCC1
active: Haptoglobin 86% | SAA1 93% | SAA4 55%

O=c1cc(N2CCN(c3cccc(Cl)c3)CC2)[nH]c(=O)n1C1CCCCC1
active: Haptoglobin 88% | SAA1 91% | SAA4 55%
